One assay deals with Hs68 cells. Put plainly: TR-FRET cAMP assay in normal fibroblast cell line Hs68. The class given is cell-based, human. The note with it: 10 μM agonist, Hs68 fibroblasts.
Assay [1] addresses T1, EP2 receptor (Homo sapiens, UniProt P43116). Put plainly: cell-based. It counts as cell-based.
Assay [2] relates to EP2-deleted SK-N-AS cells. In words: TR-FRET cAMP assay in EP2 knockout SK-N-AS cell lines. The class given is cell-based, human. The settings on record: read-out: PGE2 EC50 for cAMP. In a few lines: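 EP2-knockout SK-N-AS lines were made with lentiCRISPRv2 sgRNAs, selected with puromycin (2 µg/mL) and verified by sequencing. […] After lysis with cAMP-d2 and anti-cAMP cryptate and 1 h at RT, TR-FRET was read (ex 340 nm; em 665/590 nm), n = 4. EC50 came from concentration–response curves.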

The target in assay [3] is T1, EP2 receptor. In words: Cell-based TR-FRET cAMP assay in BE.

Each structure is given as a SMILES string. Where two headings read alike, the source gives them in different places.

T1 sequence (P43116 whole entry): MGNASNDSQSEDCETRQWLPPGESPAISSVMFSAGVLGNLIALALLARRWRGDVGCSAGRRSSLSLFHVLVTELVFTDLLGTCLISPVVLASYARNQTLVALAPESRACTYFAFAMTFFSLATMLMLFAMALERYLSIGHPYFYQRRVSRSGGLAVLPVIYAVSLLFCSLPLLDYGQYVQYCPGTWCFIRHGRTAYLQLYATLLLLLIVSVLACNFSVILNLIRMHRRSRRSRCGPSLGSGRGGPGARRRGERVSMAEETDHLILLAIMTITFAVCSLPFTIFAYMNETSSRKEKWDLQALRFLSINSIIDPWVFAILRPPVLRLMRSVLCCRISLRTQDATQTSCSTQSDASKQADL

Turning to `O=C1CC[C@H](/C=C/[C@@H](O)Cc2ccccc2)N1CCCCCCc1nn[nH]n1` [CAY10598], the cAMP production entry with Hs68 cells is “more cAMP production than EP2 agonist butaprost and PGE2”.

As to `CCOc1c2c(c(OCC)c3ccccc13)C(=O)N(c1ccc(CC(=O)NS(=O)(=O)c3ccccc3)cc1)C2` [GW627368X], the “IC50, inhibition of PGE2-induced cAMP production” value against EP2 receptor [1] was “no effect”. Consider `CCCCC[C@H](O)/C=C/[C@H]1[C@H](O)CC(=O)[C@@H]1C/C=C\CCCC(=O)O` [PGE2, Prostaglandin E2], for which the half-maximal effective concentration (EC50) in assay [2] (Homo sapiens, SK-N-AS) was above 10 µM; in assay [2] (EP2 KO2 SK-N-AS cell line), above 10 µM. For the compound `CCCC1([C@H](O)C/C=C/[C@H]2[C@H](O)CC(=O)[C@@H]2CCCCCCC(=O)OC)CCC1` [butaprost], the EC50 at EP2 receptor [3] is 0.47 µM; on EP2 receptor [1] (agonist EC50 for cAMP induction, SK-N-AS cells, n = 4), 0.17 µM.

Source of the values: PMC9282716 (Cell reports, 2022).
